Measurements: ChEMBL document CHEMBL2021854, “2-Aminopyrimidine based 4-aminoquinoline anti-plasmodial agents. Synthesis, biological activity, structure-activity relationship and mode of action studies” (Eur J Med Chem, 2012)

What was measured:
[1] = system: Plasmodium falciparum; assay: Antiplasmodial activity chloroquine-sensitive Plasmodium falciparum 3D7 infected in human A+ erythrocytes assessed as inhibition of [3H]-hypoxanthine incorporation after 24 hrs by scintillation counting; type: functional, organism-based
[2] = system: Plasmodium falciparum; assay: Resistant factor, ratio of IC50 for chloroquine-resistant Plasmodium falciparum K1 to IC50 for chloroquine-sensitive Plasmodium falciparum 3D7; type: functional
Outline: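 Resistance factor computed as IC50 against K1 divided by IC50 against 3D7, both from the [3H]hypoxanthine incorporation assay.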

[3] = system: MDCK; assay: Cytotoxicity against MDCK cells assessed as cell viability by colorimetric formazan-based MTS assay; design: species or system Canis lupus familiaris; conditions: dog, mdck
Outline: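 Cytotoxicity on MDCK cells; 50% cytotoxic concentration from cell viability measured by colorimetric formazan-based MTS assay.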

[4] = Selectivity index, ratio of CC50 for MDCK cells to IC50 for chloroquine-resistant Plasmodium falciparum K1; type: functional
Outline: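 Selectivity index computed as MTS-based CC50 on MDCK cells divided by IC50 against P. falciparum K1.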

[5] = Cytotoxicity against african green monkey Vero cells assessed as minimum compound concentration required to causes microscopically detectable alteration of normal cell morphology; type: cell-based; conditions: chlorocebus sabaeus
Outline: (§1)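 Confluent, non-proliferating cell cultures were exposed to the compounds. The endpoint was the minimum concentration producing a microscopically detectable alteration of normal cell morphology.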

[6] = system: Human respirovirus 3; assay: Antiviral activity against Parainfluenza-3 virus infected in african green monkey Vero cells assessed as inhibition of virus-induced cytopathogenicity after 4 days; type: functional, organism-based; conditions: Human respirovirus 3, Vero, 96 h
Outline: (§2)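 Confluent HEL, Vero or HeLa monolayers were inoculated with 100 CCID50 of virus in the presence of varying concentrations of compound. Cytopathicity was scored when it reached completion in untreated, virus-infected control cultures.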

[7] = system: Mammalian orthoreovirus 1; assay: Antiviral activity against Reovirus-1 infected in african green monkey Vero cells assessed as inhibition of virus-induced cytopathogenicity after 4 days; type: functional, organism-based; conditions: Mammalian orthoreovirus 1, Vero, 96 h; outline: as §2
[8] = system: Coxsackievirus B4; assay: Antiviral activity against Coxsackie virus B4 infected in african green monkey Vero cells assessed as inhibition of virus-induced cytopathogenicity after 4 days; type: functional, organism-based; conditions: Enterovirus B, 96 h; outline: as §2
[9] = system: Punta Toro virus; assay: Antiviral activity against Punta Toro virus infected in african green monkey Vero cells assessed as inhibition of virus-induced cytopathogenicity after 4 days; type: functional, organism-based; conditions: 96 h; outline: as §2
[10] = system: Human alphaherpesvirus 2; assay: Antiviral activity against HSV2 G infected in HEL cells assessed as inhibition of virus-induced cytopathogenicity after 4 days; type: functional, organism-based; conditions: Human alphaherpesvirus 2, strain G, 96 h; outline: as §2
[11] = system: Vesicular stomatitis virus; assay: Antiviral activity against Vesicular stomatitis virus infected in HEL cells assessed as inhibition of virus-induced cytopathogenicity after 4 days; type: functional, organism-based; conditions: 96 h
Outline: (§3)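 Confluent HEL or HeLa monolayers infected with 100 CCID50 of virus in the presence of varying compound concentrations.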

[12] = system: Human alphaherpesvirus 1; assay: Antiviral activity against thymidine kinase-deficient acyclovir-resistant HSV1 KOS infected in HEL cells assessed as inhibition of virus-induced cytopathogenicity after 4 days; type: functional, organism-based; conditions: Human alphaherpesvirus 1, KOS, 96 h; outline: as §3
[13] = Cytotoxicity against human HEL cells assessed as minimum compound concentration required to causes microscopically detectable alteration of normal cell morphology; type: cell-based; outline: as §1
[14] = Cytotoxicity against human HeLa cells assessed as minimum compound concentration required to causes microscopically detectable alteration of normal cell morphology; type: cell-based; outline: as §1
[15] = system: Vesicular stomatitis virus; assay: Antiviral activity against Vesicular stomatitis virus infected in HeLa cells assessed as inhibition of virus-induced cytopathogenicity after 4 days; type: functional, organism-based; conditions: 96 h; outline: as §3
[16] = system: Influenza A virus; assay: Antiviral activity against Influenza A virus H1N1 infected in MDCK cells assessed as reduction visual scoring of virus-induced cytopathogenicity after 4 days; type: functional, organism-based; conditions: 96 h
Outline: (§4)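 MDCK monolayers infected with 100 CCID50 of influenza A (H1N1 or H3N2) or influenza B, with varying compound concentrations. Cytopathicity read when untreated infected controls reached complete CPE.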

[17] = system: Influenza A virus; assay: Antiviral activity against Influenza A virus H3N2 infected in MDCK cells assessed as reduction visual scoring of virus-induced cytopathogenicity after 4 days; type: functional, organism-based; conditions: 96 h; outline: as §4
[18] = system: Influenza B virus; assay: Antiviral activity against Influenza B virus infected in MDCK cells assessed as reduction visual scoring of virus-induced cytopathogenicity after 4 days; type: functional, organism-based; conditions: 96 h; outline: as §4
[19] = system: Influenza A virus; assay: Antiviral activity against Influenza A virus H1N1 infected in MDCK cells assessed as inhibition of virus-induced cytopathogenicity after 4 days by colorimetric formazan-based MTS assay; type: functional, organism-based; conditions: 96 h
[20] = system: Human betaherpesvirus 5; assay: Antiviral activity against Cytomegalovirus AD-169 infected in HEL cells assessed as inhibition of virus plaque formation after 4 days; type: functional, organism-based; conditions: Human betaherpesvirus 5, AD169, HEL, 96 h
[21] = system: Human betaherpesvirus 5; assay: Antiviral activity against Human cytomegalovirus Davis infected in HEL cells assessed as inhibition of virus plaque formation after 4 days; type: functional, organism-based; conditions: Human betaherpesvirus 5, Davis, 96 h
[22] = system: Human alphaherpesvirus 3; assay: Antiviral activity against thymidine kinase-deficient […] infected in HEL cells assessed as reduction of virus plaque formation after 4 days; type: functional, organism-based; conditions: Human alphaherpesvirus 3, 07-1, HEL, 96 h
[23] = Cytotoxicity against cat CRFK cells assessed as cell viability by colorimetric formazan-based MTS assay; design: species or system Felis catus; conditions: crfk
[24] = system: Feline infectious peritonitis virus; assay: Antiviral activity against FIPV infected in cat CRFK cells assessed as inhibition of virus-induced cytopathic effect after 4 days by colorimetric formazan-based MTS assay; type: functional, cell-based; conditions: Alphacoronavirus 1, CRFK, 96 h
[25] = system: Human immunodeficiency virus 1; assay: Antiviral activity against HIV1 infected in human CEM cells assessed as inhibition of virus-induced cytopathic effect after 4 days; type: functional, organism-based; conditions: Human immunodeficiency virus 1, CCRF-CEM, 96 h
Outline: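 CEM T-lymphocytes (~3 × 10^5 cells/ml) were infected with HIV-1 IIIB or HIV-2 ROD at ~100 CCID50, then immediately plated with a range of compound concentrations. Giant cell formation was scored microscopically after 4 days at 37 °C. Cytostatic activity was tested in parallel in uninfected CEM cells.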

[26] = system: Heme; assay: Binding affinity to monomeric heme in HEPES buffer at pH 5.6 by spectrophotometric analysis
[27] = system: Heme; assay: Binding affinity to monomeric heme in HEPES buffer at pH 7.5 by spectrophotometric analysis
Outline: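 Monomeric hemin (2.4 μM, 40% DMSO in water) was titrated with compound (0–70 μM) added from DMSO stocks, with absorbance read at 402 nm after each addition. Buffer was HEPES (pH 7.4) for the neutral condition and MES ([…]) for the pH 5.6 condition. Stoichiometry was by Job's method and log K by HypSpec fitting.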

[28] = system: mu-oxodimeric heme; assay: Binding affinity to mu-oxo heme in HEPES buffer at pH 5.8 by UV-visible spectrophotometry analysis
[29] = system: Nucleic Acid; assay: Binding affinity to calf thymus DNA after 5 mins by spectrofluorometric analysis; type: nucleic-acid assay; conditions: Bos taurus
Outline: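 Steady-state fluorescence titration at ambient temperature: compound held at 30 μM while DNA was varied (0.3–70 μM), working solutions diluted in methanol. Excitation 320 nm, emission 380 nm, slit 5 nm. Log K was calculated from quenching of the 380 nm emission.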

[30] = system: Nucleic Acid; assay: Binding affinity to calf thymus DNA assessed as melting temperature; type: nucleic-acid assay; conditions: Bos taurus
Outline: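 CT DNA (151 μM NP) was heated with or without compound at a 5:1 DNA:drug ratio in 40% DMSO/TE buffer pH 7.4 with 0.5 mM NaCl. Absorbance at 260 nm was followed with a 0.5 °C/min ramp to obtain Tm.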

For `Cc1nc(NCCCCNc2ccnc3cc(Cl)ccc23)nc(-c2ccccc2[N+](=O)[O-])c1C(=O)OC(C)C`, the IC50 [1] was 0.0182 µM, the “Ratio IC50” value [2] was 0.2 and the CC50 [3] was 2.3 µM. The “Ratio CC50/IC50” value [4] was 638, the MCC [5] was 100 µM and the EC50 [6] was greater than 20 µM. For the same molecule, the EC50 [7] was greater than 20 µM, the EC50 [8] was greater than 20 µM and the EC50 [9] was greater than 20 µM. The EC50 [10] was greater than 4 µM, the EC50 [11] was greater than 4 µM and the EC50 [12] was greater than 4 µM. For the same molecule, the MCC [13] was 20 µM, the MCC [14] was 100 µM and the EC50 [15] was greater than 20 µM. For the same molecule, the EC50 [16] was greater than 0.8 µM, the EC50 [17] was greater than 0.8 µM and the EC50 [18] was greater than 0.8 µM. The EC50 [19] was greater than 0.8 µM, the EC50 [20] was greater than 4 µM and the EC50 [21] was greater than 4 µM. It also gave an EC50 [22] greater than 4 µM, a CC50 [23] of 27.2 µM and an EC50 [24] greater than 20 µM. The EC50 [25] was greater than 2 µM, the log Ks [26] was 4.97 and the log Ks [27] was 5.08. The log Ks [28] was 6.31, the log Ks [29] was 3.39 and the Tm [30] was 62.5 °C.

For `CCOC(=O)c1c(C)nc(NCCCCNc2ccnc3cc(Cl)ccc23)nc1-c1ccccc1`, the IC50 [1] was 0.202 µM, the “Ratio IC50” value [2] was 0.129 and the CC50 [3] was 0.9 µM. The “Ratio CC50/IC50” value [4] was 34.41, the MCC [5] was greater than 100 µM and the EC50 [6] was greater than 100 µM. It also gave an EC50 [7] greater than 100 µM, an EC50 [8] greater than 100 µM and an EC50 [9] greater than 100 µM. The EC50 [10] was greater than 100 µM, the EC50 [11] was greater than 100 µM and the EC50 [12] was greater than 100 µM. It also gave an MCC [13] greater than 20 µM, an MCC [14] greater than 100 µM and an EC50 [15] greater than 100 µM. The EC50 [16] was greater than 0.16 µM, the EC50 [17] was greater than 0.16 µM and the EC50 [18] was greater than 0.16 µM. For the same molecule, the EC50 [19] was greater than 0.16 µM, the EC50 [20] was 2 µM and the EC50 [21] was 1.46 µM. For the same molecule, the EC50 [22] was greater than 20 µM, the CC50 [23] was 13.9 µM and the EC50 [24] was greater than 4 µM. It also gave an EC50 [25] greater than 2 µM, a log Ks [26] of 5.28 and a log Ks [27] of 6.02. The log Ks [28] was 6.09, the log Ks [29] was 4.67 and the Tm [30] was 63 °C.
